The record followed here is ChEMBL document CHEMBL1146920, “3-[5-(4,5-dihydro-1H-imidazol-2-yl)-furan-2-yl]phenylamine (Amifuraline), a promising reversible and selective peripheral MAO-A inhibitor” (J Med Chem, 2006).

In one data set the target is T1, Monoamine oxidase (Rattus norvegicus, UniProt P19643+P21396).
T1 sequence (P19643 whole entry): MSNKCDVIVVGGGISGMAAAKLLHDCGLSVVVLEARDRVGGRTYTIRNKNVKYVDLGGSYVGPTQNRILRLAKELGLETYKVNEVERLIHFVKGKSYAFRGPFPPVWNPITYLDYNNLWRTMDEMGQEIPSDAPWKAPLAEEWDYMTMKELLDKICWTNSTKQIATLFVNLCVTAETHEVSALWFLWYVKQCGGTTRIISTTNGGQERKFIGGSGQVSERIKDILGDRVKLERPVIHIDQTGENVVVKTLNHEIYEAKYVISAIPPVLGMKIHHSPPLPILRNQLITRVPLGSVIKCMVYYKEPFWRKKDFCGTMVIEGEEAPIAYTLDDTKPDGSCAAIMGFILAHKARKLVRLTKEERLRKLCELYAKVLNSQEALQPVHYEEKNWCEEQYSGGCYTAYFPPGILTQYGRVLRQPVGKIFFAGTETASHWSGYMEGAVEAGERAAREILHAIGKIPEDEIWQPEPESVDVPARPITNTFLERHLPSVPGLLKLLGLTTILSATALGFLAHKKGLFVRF
T1 sequence (P21396 whole entry): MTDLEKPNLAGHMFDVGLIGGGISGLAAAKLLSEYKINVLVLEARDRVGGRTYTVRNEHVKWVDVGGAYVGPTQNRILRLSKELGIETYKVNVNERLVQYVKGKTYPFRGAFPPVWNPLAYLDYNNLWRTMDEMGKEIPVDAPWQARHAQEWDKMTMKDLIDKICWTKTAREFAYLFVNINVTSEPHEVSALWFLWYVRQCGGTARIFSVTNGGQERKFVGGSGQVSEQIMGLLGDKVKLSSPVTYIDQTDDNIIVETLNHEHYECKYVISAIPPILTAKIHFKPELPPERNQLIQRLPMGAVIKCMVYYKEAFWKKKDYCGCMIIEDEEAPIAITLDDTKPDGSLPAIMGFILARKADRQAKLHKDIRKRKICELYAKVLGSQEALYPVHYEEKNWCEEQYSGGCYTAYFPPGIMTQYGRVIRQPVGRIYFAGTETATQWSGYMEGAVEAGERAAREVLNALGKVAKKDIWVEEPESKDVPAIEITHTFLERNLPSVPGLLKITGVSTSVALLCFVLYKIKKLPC
Description: Binding affinity to I2-IBS, imidazoline binding site of MAO. The format is functional.

For data set [1], the target named is T2, Amine oxidase [flavin-containing] A (Rattus norvegicus, UniProt P21396).
T2 sequence (P21396 whole entry): T1 sequence (P21396 whole entry)
Briefly: Inhibition of MAO-A in rat liver assessed as inhibition of [14C]5-HT oxidation. The format is functional. The procedure, abridged: (§1)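 Rat liver homogenized in 50 mM sodium phosphate, pH 7.5, with protease inhibitors, then filtered. 10-20 µg crude protein incubated 20 min at 37 °C with the test compound across increasing concentrations. MAO-A substrate: 200 µM [14C]5-HT. MAO-B substrate: 20 µM [14C]PEA plus 0.1 µM clorgyline. Stopped with 4 N HCl; product extracted into ethyl acetate/toluene and counted by scintillation. IC50 taken from sigmoid curves; three experiments.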

Data set [2] deals with T2, Amine oxidase [flavin-containing] A. Briefly: Inhibition of MAO-A in rat liver assessed as decrease in [14C]5-HT oxidation at 10 uM after 20 mins relative to control. The format is functional. Conditions: read-out: Activity; call rule not given here. Put shortly:
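Rat liver homogenate (0.5 mg/mL) in 50 mM phosphate, pH 7.4, incubated 20 min at 37 °C with 10 µM compound or vehicle. MAO-A activity read with 200 µM [14C]serotonin, before and after washing (40 000 g centrifugation, buffer wash, resuspension). Expressed as percent of unwashed vehicle-treated homogenate; duplicate experiments.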

Data set [3] addresses T3, Amine oxidase [flavin-containing] B (Rattus norvegicus, UniProt P19643).
T3 sequence (P19643 whole entry): T1 sequence (P19643 whole entry)
Briefly: Decrease in MAO-B activity in Sprague-Dawley rat brain at 50 mg/kg, ip. It counts as functional, organism-based. Set-up: dose 50 mg/kg, route intraperitoneal. The following applies: in vivo. The procedure, abridged:
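Male Sprague Dawley rats (~250 g), four per group, got three ip doses of 50 mg/kg (10 mg/mL in saline or DMSO/saline), 20 h, 4 h 30 min and 1 h 30 min before sacrifice. Brain was stored at -80 °C and homogenized in 50 mM phosphate, pH 7.5. Homogenate was incubated 20 min at 37 °C with 20 µM [14C]PEA plus 0.1 µM clorgyline. Extracted product was scintillation-counted and compared with vehicle.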

The target of data set [4] is T3, Amine oxidase [flavin-containing] B. Description: Inhibition of MAO-B in rat liver assessed as inhibition of [14C]PEA oxidation in presence of 0.1 uM clorgyline. It counts as functional. Put shortly: as §1
Data set [5] deals with T2, Amine oxidase [flavin-containing] A. Description: Residual activity at MAO-A in Sprague-Dawley rat liver at 50 mg/kg, ip. It counts as functional, organism-based. The following applies: read-out: Activity. The arrangement: dose 50 mg/kg, route intraperitoneal. The procedure, abridged: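 Male Sprague Dawley rats (about 250 g) received three i.p. injections of 50 mg/kg (10 mg/mL in DMSO/saline or saline) or vehicle, given 20 h, 4 h 30 min and 1 h 30 min before sacrifice. Four rats per group; three per vehicle control. Frozen liver homogenate assayed for MAO-A with 200 µM [14C]5-HT. Expressed relative to vehicle-treated animals.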

SMILES strings stand for the structures.

As to `C1=C(C2=NCCN2)CCc2ccccc21`, at Monoamine oxidase, the “Log Ki” value is -7.95.

The IC50 is the point on the concentration scale where inhibition reaches its midpoint. For the compound `c1ccc(-c2ccc(C3=NCCN3)cn2)cc1`, in data set [1], the IC50 was 1.8 µM. The inhibition at 10 µM in data set [2] came to 53%. Moreover, the Activity result in data set [3] is listed as “Active”.

Take `OCc1ccc(-c2ccc(C3=NCCN3)o2)cc1`: the IC50 in data set [1] came to 1.2 µM. Further, in data set [2], the inhibition at 10 µM came out at 79%.

On to `c1ccc([C@H]2O[C@@H]2C2=NCCN2)cc1` (relative stereo), for which, on Monoamine oxidase, the “Log Ki” value is -7.55.

On to `Nc1cccc(-c2ccc(C3=NCCN3)o2)c1` [AMIFURALINE], for which the half-maximal inhibitory concentration (IC50) is 0.6 µM in data set [1] and 19.1 µM in data set [4]. Besides, in data set [2], the inhibition at 10 µM was 85%. For the same compound, the activity at 50 mg/kg in data set [5] is 36%.

`c1ccc(-c2ccc(C3=NCCN3)o2)cc1` [FURALINE]: on Monoamine oxidase, the “Log Ki” value is on record as -7.68.

As to `C(=C\c1ccccc1)/C1=NCCN1` [TRACIZOLINE], on Monoamine oxidase, the “Log Ki” value is reported as -8.72.
